Rows were chosen to be rich in hits. Some 1.6% of all compounds tested hit in one or more screens of this group.
NR1D1 modulator = modulators of Rev-erb alpha DNA binding, primary screen, biochemical, FITC-DNA, fluorescence polarization, uHTS; 370,000 compounds, 0.79% hits; activity, % at 10 µM; Rev-erbα–FITC-DNA binding, 90 min;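 active = activity above about 14%, limit read from the data; passing the limit was not always enough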;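 also: 0% = DMSO wells with 35 nM protein and 100% = DMSO wells with 750 nM protein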
PKA-R2B activ = activators of PKA-R2B holoenzyme, primary screen, biochemical, fluorescence polarization, Cy5-IP20, human. cAMP-dependent protein kinase catalytic subunit beta (Homo sapiens) + cAMP-dependent …. 340,000 compounds, 0.079% hits. PKA-R2B holoenzyme dissociation; R2B truncated from residue 108, S112A mutant; 0% DMSO only, 100% 113 µM cGMP. AID 504700, 2011. activation, % at 11.4 µM;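 active = activation above a cutoff set at the mean over all compounds plus 3 SD, cut at about 18% in these data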;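 also: higher means more holoenzyme dissociation and a rise in polarization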
Target sequence (P31323 whole entry, looked up, other chains not shown, the tested form may be a part): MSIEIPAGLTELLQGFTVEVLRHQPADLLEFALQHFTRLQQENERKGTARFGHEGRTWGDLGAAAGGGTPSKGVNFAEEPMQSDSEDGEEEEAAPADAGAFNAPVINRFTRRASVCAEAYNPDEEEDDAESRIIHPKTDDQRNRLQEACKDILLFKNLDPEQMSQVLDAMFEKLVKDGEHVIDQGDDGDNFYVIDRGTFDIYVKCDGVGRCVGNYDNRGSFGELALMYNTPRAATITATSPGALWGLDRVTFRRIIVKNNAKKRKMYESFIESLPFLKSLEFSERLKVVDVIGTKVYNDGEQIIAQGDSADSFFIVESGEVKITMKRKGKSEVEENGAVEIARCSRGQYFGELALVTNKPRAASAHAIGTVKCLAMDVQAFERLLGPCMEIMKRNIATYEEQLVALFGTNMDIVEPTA
NR2E3 ag-1 = inhibitors of NR2E3-RetCOR corepressor binding, primary screen, NR2E3 agonist project, biochemical, TR-FRET, GST-NR2E3, biotin-RetCOR. 1536-well. AID 2300, 2010. Photoreceptor-specific nuclear receptor (Homo sapiens), Q9Y5X4. 320,000 compounds, 0.12% hits. inhibition of corepressor binding, % at 4.78 µM;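 active = percent inhibition above the cutoff of mean plus 3 SD of all tested compounds, set per screening campaign, cut at about 20% in these data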;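 also: 0% = DMSO wells and 100% = biotin wells as full block of FRET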
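Material: NR2E3–RetCOR corepressor complex | Quantity: 1.35 nM GST-tagged NR2E3 final | Schedule: 5 h at 4 °C | Replication: Singlicate compound wells | Reagent: RetCOR corepressor, biotinylated, 7 nM | Controls: Biotin wells as high control, 0.6% DMSO wells as low control | Signal: TR-FRET, Eu(K)-anti-GST donor, streptavidin-D2 acceptor, ex 340, em 617/671 nm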
NR2E3 ag-2 = NR2E3 agonists in two-hybrid cells, primary screen, cell-based, luminescence, CHO-S, Gal4-NCOR/VP16-NR2E3; 360,000 compounds, 0.35% hits; Photoreceptor-specific nuclear receptor (Homo sapiens), Q9Y5X4; luciferase; AID 602229, 2012; inhibition of corepressor binding, % at 3.98 µM;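 active = inhibition above the mean of all tested compounds plus 3 SD, cut at about 70% in these data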;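 also: 0% = DMSO with NR2E3 transfected cells and 100% = cells lacking NR2E3 construct; higher means lower luciferase signal from less NR2E3 corepressor binding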
PKA-R1A activ = activators of PKA-R1A holoenzyme, primary screen, biochemical, fluorescence polarization, Cy5-IP20, bovine R1A, mouse PKAc. cAMP-dependent protein kinase type I-alpha regulatory subunit (Bos taurus) + …. PKA-R1A dissociation; scaled: DMSO 0%, 113 µM cGMP 100%. activation, % at 11.4 µM. 340,000 compounds, 0.083% hits. AID 504707, 2011;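 active = percent activation above the mean of all tested compounds plus 3 SD, cut at about 19% in these data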;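 also: higher means more PKAc released from R1A so a rise in polarization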
PG9 binder = binders of HIV-1 gp120 antibody PG9, primary screen, biochemical, TR-FRET; HIV-1 gp120 / PG9 antibody interaction; TR-FRET gp120-PG9 antibody binding; inhibition, % at 6.7 µM; 360,000 compounds, 0.43% hits; in the data active = inhibition above about 8.5%
Rev-erbA confirm = modulators of Rev-erb alpha DNA binding, confirmation, biochemical, FITC-DNA, fluorescence polarization, single point | shares compounds with NR1D1 modulator | 90 min | activation, % at 25 µM | 3,000 compounds, 61% hits | AID 1259319, 2017;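 active = activation at or above a set limit, or at least 3 SD above the negative control mean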;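 also: 0% = 35 nM protein with DMSO and 100% = 750 nM protein high control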
RORg DNA counter = modulation of RORgamma DNA binding, dose response, counter-screen for Rev-erb alpha modulator project, biochemical, fluorescence polarization, FITC-DNA | IC50, µM | shares compounds with NR1D1 modulator | 910 compounds, 8% hits | AID 1259320, 2017 | purified RORgamma protein-FITC-DNA binding;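 active = Compounds whose fitted half-maximal concentration for disrupting protein-DNA binding is below 10 micromolar; the record names Rev-erb in its text, so the target is in doubt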
Numbers without * were called inactive; i = inactive; / = no result shown.

SMILES | NR1D1 modulator | PKA-R2B activ | NR2E3 ag-1 | NR2E3 ag-2 | PKA-R1A activ | PG9 binder | Rev-erbA confirm | others
CC(C)Cc1nc2sc3c(SCC(N)=O)ncnc3c2c2c1CCC2 | 369* | -4 | 4 | -26 | 16 | 0 | 568* | RORg DNA counter=i
C=CCn1c(=NC(=O)c2cccs2)sc2cccc(OC)c21 | -4 | 1 | 3 | -58 | -13 | 0 | /
CNC(=S)NNc1nc(N2CCOCC2)nc(N2CCOCC2)n1 | -2 | -6 | 0 | -2 | -6 | 0 | /
Cc1ccc(S(=O)(=O)N(C)[C@H]2C[C@H]3c4[nH]c5cccc(-c6ccccc6)c5c4CCN3C(=O)[C@H]2[C@H](C)O)cc1 | 2 | / | / | / | / | -2 | /
Cc1cc(=O)oc2c(C)cc(C(C)(C)C)cc12 | 27* | -10 | / | 7 | -2 | 0 | 26*
CCCC(=O)OC[C@H]1CN(C2CCCC2)S(=O)(=O)c2c(Oc3ccc(F)cc3OC)cccc2O1 | 5 | / | / | / | / | -1 | /
CN(C(=O)CNC(=O)c1ccccc1OCC(=O)Nc1ccc(I)cc1)c1ccccc1 | 7 | / | / | / | / | / | /
CCN(c1cccc(C)c1)S(=O)(=O)c1cc2c3c(c1)CCC(=O)N3CCC2 | 53* | -3 | -2 | 11 | -8 | -2 | 62* | RORg DNA counter=>40
CCN(CC)CCN1C(=O)C(=O)/C(=C(/O)c2ccc(OC(C)C)cc2)C1c1cccs1 (configuration not stated) | 41* | 1 | 0 | -32 | -8 | -1 | 27*
COC[C@H]1CCCN1c1cccc2c1S(=O)(=O)N(C1CC1)CC[C@@H](C)O2 | -1 | / | / | / | / | / | /
Cc1cc(=O)[nH]c(SCc2cccc(Br)c2)n1 | -3 | -12 | 2 | 24 | -7 | -2 | /
CCCNC(=O)N(C)C[C@H]1Oc2ncc(C#CCc3ccccc3)cc2C(=O)N([C@H](C)CO)C[C@H]1C | 1 | -1 | / | -16 | 3 | -3 | /
CCOC(=O)c1sc(NC(=O)Nc2ccccc2F)nc1C | 4 | 8 | -2 | -28 | -16 | 2 | /
COc1cc(OC)c(N(C)S(=O)(=O)c2cccc(C(=O)OCc3c(C)noc3C)c2)cc1Cl | 23* | -12 | 4 | 7 | -3 | 0 | 37* | RORg DNA counter=i
O=C(CCNC(=O)c1ccccc1)N/N=C/c1ccc([N+](=O)[O-])cc1 | -4 | 6 | -2 | -12 | -4 | -2 | /
COc1cc(-c2nc(-c3ccc(Br)o3)no2)cc(OC)c1OC | 27* | 4 | 3 | -10 | 6 | -1 | 8
O=C(NC1CCCCN(Cc2ccc(Cl)cc2)C1=O)c1cccs1 (configuration not stated) | 6 | / | / | / | / | / | /
CCOC(=O)c1ccc(Nc2cc(C)nc(-c3ccccc3O)n2)cc1 | 38* | 1 | 2 | -7 | -6 | -2 | 3
CCCCCc1cccc2[nH]cc(-c3ccccc3)c12 | 2 | / | / | / | / | / | /
Cc1cc(-c2ccc(C(C)C)c(S(=O)(=O)N3CCN(c4ccccc4)CC3)c2)on1 | 0 | -3 | 0 | -26 | -7 | 1 | /
Nc1nc2c(c(=O)[nH]1)N(C=O)C(CNc1ccc(C(=O)N[C@@H](CCC(=O)O)C(=O)O)cc1)CN2 (some centres not stated) | -7 | / | / | / | / | / | /
CN1CCS/C1=C\C=C1/SC(=S)N(CC(=O)O)C1=O | 293* | -1 | / | -7 | 8 | -17 | 173* | RORg DNA counter=>40
O=c1oc(C2(O)CCCCC2)cc2ccc(-c3ccc4[nH]ccc4c3)cc12 | 22* | 4 | / | -59 | 7 | -5 | 11
COc1ccccc1OC(C)C(=O)Nc1nc(-c2ccc(S(=O)(=O)N3CCOCC3)cc2)cs1 (configuration not stated) | 5 | -7 | 0 | 11 | -2 | -1 | /
CCOc1cccc2cc(C(=O)NCc3ccc(C)cc3)c(=N)oc12 | -4 | 2 | 0 | -16 | 3 | 6 | /
SMILES | NR1D1 modulator | PKA-R2B activ | NR2E3 ag-1 | NR2E3 ag-2 | PKA-R1A activ | PG9 binder | Rev-erbA confirm | others
COc1ccnc(N2CCN(c3cccc(C(F)(F)F)c3)CC2)c1C#N | 28* | -3 | 1 | -18 | -2 | 1 | 6
Cc1nn2c3c(cnc2c1-c1ccccc1)C(=O)CC(c1ccccc1)C3 (configuration not stated) | 39* | 8 | 1 | -12 | -9 | 2 | 19*
CC(C)(C)N(Cc1cn(CC2CCCCC2)nn1)S(=O)(=O)c1ccccc1Br | 2 | / | / | / | / | / | /
O=C(CN1C(=O)c2cccc3cccc1c23)N1CCN(c2cccc(Cl)c2)CC1 | 49* | 2 | -5 | -29 | 1 | 1 | 27*
O=C(CSc1nc2c(c(C(F)(F)F)n1)CCc1ccccc1-2)NCc1ccc(F)cc1 | 60* | 3 | 0 | 1 | 5 | 0 | 13
CCOC(=O)N1CCN(c2nc(-c3ccco3)cc(C(F)(F)F)n2)CC1 | 10 | 8 | 2 | -21 | -14 | 0 | /
CC(C)COc1ccc(-c2csc(N3CCC(C(N)=O)CC3)n2)cc1 | 6 | / | / | / | / | / | /
COc1ccccc1-c1nnc(NC(=O)c2ccc3c(c2)OCO3)s1 | 55* | -2 | 0 | -10 | 2 | 3 | 10
O=C(Nc1nnc(-c2ccccc2Cl)s1)c1ccccc1F | 27* | -11 | / | -35 | -5 | -1 | 3
COC(=O)c1ccc(COc2ccc3c4c(c(=O)oc3c2)CCC4)o1 | 34* | 6 | 1 | -55 | -6 | 1 | 1
CCNc1nc(C)cc(COC)c1C#N | -3 | -2 | 1 | -1 | 8 | 1 | /
N#Cc1cc2cc3c(cc2nc1SCC(=O)N1CCOCC1)OCO3 | 37* | 7 | 2 | -47 | -10 | -4 | 12
Cc1ccc(-n2nc(C(=O)c3ccccc3)n3c(=O)cc(-c4ccccc4)nc23)cc1 | 49* | -7 | -3 | -19 | -14 | 2 | 16
O=C(Nc1ccc(-c2nc3ccccc3s2)c(O)c1)C1=COCCO1 | 87* | -14 | -2 | -57 | 2 | -2 | 12

Compound activity deposited in PubChem by several laboratories.
